# Reference: publication PMC3064798 (Nucleic Acids Research, 2011)
# Substitutions are numbered along the chain they refer to.
# Assays:
# Type in all cases: biochemical
# [1] = target: T1, Vent(exo^−) polymerase (Thermococcus litoralis, UniProt P30317, D141A/DEL1082-1471/DEL495-1032/E143A); experiment: PEP; settings: for Incorporation bias (analog IC50/HOMedUTP IC50): Vent(exo^−)
# T1 sequence (P30317 with tags, fused parts or gaps D141A/E143A/DEL495-1032/DEL1082-1471): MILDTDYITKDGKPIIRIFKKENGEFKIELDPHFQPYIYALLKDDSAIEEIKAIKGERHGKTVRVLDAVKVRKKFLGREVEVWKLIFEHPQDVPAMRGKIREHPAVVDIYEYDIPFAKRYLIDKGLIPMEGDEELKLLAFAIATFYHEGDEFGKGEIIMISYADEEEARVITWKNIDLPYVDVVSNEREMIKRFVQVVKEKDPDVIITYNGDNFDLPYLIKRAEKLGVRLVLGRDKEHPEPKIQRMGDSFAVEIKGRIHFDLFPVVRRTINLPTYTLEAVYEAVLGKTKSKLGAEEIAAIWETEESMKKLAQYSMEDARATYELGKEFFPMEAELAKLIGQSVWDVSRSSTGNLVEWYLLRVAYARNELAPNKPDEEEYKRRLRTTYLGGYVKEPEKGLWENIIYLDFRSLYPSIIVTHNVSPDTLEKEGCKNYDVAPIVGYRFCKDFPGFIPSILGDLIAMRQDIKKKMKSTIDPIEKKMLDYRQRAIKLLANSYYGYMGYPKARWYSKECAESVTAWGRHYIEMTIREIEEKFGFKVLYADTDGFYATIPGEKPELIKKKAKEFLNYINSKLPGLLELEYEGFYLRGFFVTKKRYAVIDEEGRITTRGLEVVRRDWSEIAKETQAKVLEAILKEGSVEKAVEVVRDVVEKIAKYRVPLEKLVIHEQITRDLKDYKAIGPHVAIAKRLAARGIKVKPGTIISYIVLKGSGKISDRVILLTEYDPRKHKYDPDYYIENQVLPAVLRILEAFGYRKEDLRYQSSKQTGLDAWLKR
# How it was run: (§1)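 Polymerase end-point assay for single-base incorporation. 5 nM BODIPY-FL-labelled primer-1 was hybridised to 40 nM oligoTemplate-4, with the interrogation base complementary to dU. Absence of a +1 band on the 377 gel image at 100 μM counts as not active. IC50 was averaged from triplicates ± 1 SD. Incorporation bias is the analog IC50 divided by the natural-nucleotide (HOMedUTP) IC50.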
# [2] = target: T2, Therminator II polymerase (Thermococcus sp., UniProt Q56366, A485L/D141A/E143A/Y409V); experiment: PEP; settings: for Incorporation bias (analog IC50/HOMedUTP IC50): Therminator II
# T2 sequence (Q56366 1-775 D141A/E143A/Y409V/A485L): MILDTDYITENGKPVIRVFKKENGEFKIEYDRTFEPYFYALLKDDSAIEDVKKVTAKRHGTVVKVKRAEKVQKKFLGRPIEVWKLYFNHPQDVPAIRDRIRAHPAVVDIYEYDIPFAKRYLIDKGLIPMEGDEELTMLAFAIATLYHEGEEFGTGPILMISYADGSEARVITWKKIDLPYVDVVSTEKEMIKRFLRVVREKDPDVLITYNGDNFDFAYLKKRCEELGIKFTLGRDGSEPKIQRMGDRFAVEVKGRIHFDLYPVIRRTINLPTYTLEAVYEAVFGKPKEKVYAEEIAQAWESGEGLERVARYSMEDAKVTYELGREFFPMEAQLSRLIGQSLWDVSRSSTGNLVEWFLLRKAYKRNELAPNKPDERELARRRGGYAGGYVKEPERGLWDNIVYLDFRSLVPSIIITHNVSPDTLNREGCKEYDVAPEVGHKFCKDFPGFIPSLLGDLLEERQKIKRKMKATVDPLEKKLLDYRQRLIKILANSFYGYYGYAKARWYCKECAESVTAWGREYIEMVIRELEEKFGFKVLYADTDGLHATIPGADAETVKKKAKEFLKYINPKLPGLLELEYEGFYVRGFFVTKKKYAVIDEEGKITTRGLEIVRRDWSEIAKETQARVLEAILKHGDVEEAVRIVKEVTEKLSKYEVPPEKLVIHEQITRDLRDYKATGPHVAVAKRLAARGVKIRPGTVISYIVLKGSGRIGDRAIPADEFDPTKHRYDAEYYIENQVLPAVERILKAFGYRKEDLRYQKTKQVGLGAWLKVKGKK
# How it was run: as §1
# [3] = target: TaqFS polymerase (Thermus aquaticus, UniProt P19821, F667Y/G46D); experiment: PEP; settings: for IC50 values (activity in words): TaqFS, Not Active = no visible +1 band in 377 gel image at 100 μM
# How it was run: as §1
# [4] = target: T3, Therminator polymerase (Thermococcus sp., UniProt Q56366, A485L/D141A/E143A); experiment: PEP; settings: for Incorporation bias (analog IC50/HOMedUTP IC50): Therminator
# T3 sequence (Q56366 1-775 D141A/E143A/A485L): T2 sequence (Q56366 1-775 D141A/E143A/Y409V/A485L) with V409Y
# How it was run: as §1
# [5] = target: T1, Vent(exo^−) polymerase; experiment: Nucleotide selectivity; settings: against a 'G' template base
# How it was run: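 Base discrimination was measured by PEP assay. OligoTemplate-4 was replaced with 40 nM oligoTemplate-2 or oligoTemplate-5 to give mismatched template bases. For the T—G mismatch, 5 nM BODIPY-FL primer-3 was hybridised to 40 nM oligoTemplate-8. The selectivity ratio is the mismatched IC50 divided by the matched IC50.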
# TaqFS polymerase, sequence (P19821 whole entry G46D/F667Y): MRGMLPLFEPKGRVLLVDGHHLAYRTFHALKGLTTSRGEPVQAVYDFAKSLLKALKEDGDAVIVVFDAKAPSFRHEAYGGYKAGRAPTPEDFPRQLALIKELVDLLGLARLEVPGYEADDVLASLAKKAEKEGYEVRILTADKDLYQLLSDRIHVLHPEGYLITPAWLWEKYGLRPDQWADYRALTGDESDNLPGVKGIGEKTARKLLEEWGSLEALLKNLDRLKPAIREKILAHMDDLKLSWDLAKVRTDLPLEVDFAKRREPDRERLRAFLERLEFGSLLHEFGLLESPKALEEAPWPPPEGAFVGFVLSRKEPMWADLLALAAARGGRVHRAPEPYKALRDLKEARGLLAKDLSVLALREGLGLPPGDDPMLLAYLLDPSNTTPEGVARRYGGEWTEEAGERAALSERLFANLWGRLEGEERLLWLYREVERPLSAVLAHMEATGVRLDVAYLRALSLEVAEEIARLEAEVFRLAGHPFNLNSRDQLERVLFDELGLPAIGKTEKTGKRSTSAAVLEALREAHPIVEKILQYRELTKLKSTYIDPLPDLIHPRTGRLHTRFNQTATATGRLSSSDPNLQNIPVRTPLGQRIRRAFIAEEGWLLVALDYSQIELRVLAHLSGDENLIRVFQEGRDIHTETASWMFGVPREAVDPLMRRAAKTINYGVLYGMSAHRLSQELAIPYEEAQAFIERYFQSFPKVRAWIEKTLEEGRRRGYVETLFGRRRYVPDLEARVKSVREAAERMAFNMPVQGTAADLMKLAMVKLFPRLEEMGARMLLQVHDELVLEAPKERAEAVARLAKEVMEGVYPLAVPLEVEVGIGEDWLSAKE
Compound,IC50 [1],Incorporation bias (analog IC50/HOMedUTP IC50) [1],IC50 [2],Incorporation bias (analog IC50/HOMedUTP IC50) [2],IC50 values (activity in words) [3],Incorporation bias (analog IC50/HOMedUTP IC50) [4],Selectivity ratio (mismatched IC50/matched IC50) [5],IC50 [3],IC50 [4]
"CC(OCc1cn([C@H]2C[C@H](O)[C@@H](COP(=O)(O)OP(=O)(O)OP(=O)(O)O)O2)c(=O)[nH]c1=O)c1ccccc1[N+](=O)[O-] (mixture of isomers) [dU.II, 5-[1-(2-Nitrophenyl)ethyloxy]methyl-2'-deoxyuridine-5’-triphosphate]",2.2 ± 0.2 nM,1.6,14 ± 1 nM,1.9,no activity at all,1.0,,,
"CC(C)C(OCc1cn([C@H]2C[C@H](O)[C@@H](COP(=O)(O)OP(=O)(O)OP(=O)(O)O)O2)c(=O)[nH]c1=O)c1ccccc1[N+](=O)[O-] (mixture of isomers) [dU.III, 5-[1-(2-Nitrophenyl)-2-methyl-propyloxy]methyl-2'-deoxyuridine-5’-triphosphate]",5.9 ± 0.7 nM,4.2,140 ± 10 nM,20,none of the Family A polymerases showed any activity,1.4,poorly extending the primer before revealing inhibitory effects,,
"O=c1[nH]c(=O)n([C@H]2C[C@H](O)[C@@H](COP(=O)(O)OP(=O)(O)OP(=O)(O)O)O2)cc1COCc1ccccc1[N+](=O)[O-] [dU.I, 5-(2-Nitrobenzyloxy)methyl-2'-deoxyuridine-5’-triphosphate]",2 ± 0.1 nM,1.4,5.7 ± 0.4 nM,0.8,,1.1,,25000 nM,1.8 ± 0.1 nM
